{
  "source": "ChEMBL document CHEMBL1124018",
  "about": "“Synthesis and pharmacological properties of \"soft drug\" derivatives related to perhexiline” (J Med Chem, 1988)",
  "data": [
    {"target": "T1, Adrenergic receptor alpha-1 (Rattus norvegicus, UniProt P15823+P23944+P43140)", "T1 sequence (P15823 whole entry)": "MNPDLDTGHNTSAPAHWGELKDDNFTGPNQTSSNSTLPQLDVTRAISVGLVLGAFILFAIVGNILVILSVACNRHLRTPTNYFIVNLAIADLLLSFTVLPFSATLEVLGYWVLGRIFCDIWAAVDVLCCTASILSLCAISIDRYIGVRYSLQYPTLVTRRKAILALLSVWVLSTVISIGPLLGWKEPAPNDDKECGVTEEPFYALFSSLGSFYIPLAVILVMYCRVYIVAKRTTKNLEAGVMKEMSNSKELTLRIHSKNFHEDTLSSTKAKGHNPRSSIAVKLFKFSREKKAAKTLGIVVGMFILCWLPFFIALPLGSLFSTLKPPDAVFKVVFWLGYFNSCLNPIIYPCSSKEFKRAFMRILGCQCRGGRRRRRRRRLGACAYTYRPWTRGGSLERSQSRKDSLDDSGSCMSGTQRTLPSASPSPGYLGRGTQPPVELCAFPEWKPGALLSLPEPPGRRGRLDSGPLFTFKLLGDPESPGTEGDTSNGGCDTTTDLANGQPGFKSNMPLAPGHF", "T1 sequence (P23944 whole entry)": "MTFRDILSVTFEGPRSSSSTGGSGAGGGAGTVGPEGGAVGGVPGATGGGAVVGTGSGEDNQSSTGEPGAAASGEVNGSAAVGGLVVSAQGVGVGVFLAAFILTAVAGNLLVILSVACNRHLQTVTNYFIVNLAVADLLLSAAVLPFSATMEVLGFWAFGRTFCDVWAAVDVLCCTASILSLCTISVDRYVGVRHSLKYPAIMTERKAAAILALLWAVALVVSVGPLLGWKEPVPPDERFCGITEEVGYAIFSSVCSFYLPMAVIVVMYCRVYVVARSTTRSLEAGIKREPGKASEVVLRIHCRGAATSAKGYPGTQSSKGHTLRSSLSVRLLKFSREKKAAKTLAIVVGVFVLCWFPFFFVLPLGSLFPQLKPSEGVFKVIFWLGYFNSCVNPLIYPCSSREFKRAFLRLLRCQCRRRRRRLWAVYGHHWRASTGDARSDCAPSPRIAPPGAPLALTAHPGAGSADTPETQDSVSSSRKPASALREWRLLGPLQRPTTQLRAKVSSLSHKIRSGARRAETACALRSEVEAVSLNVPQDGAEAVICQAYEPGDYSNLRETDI", "T1 sequence (P43140 whole entry)": "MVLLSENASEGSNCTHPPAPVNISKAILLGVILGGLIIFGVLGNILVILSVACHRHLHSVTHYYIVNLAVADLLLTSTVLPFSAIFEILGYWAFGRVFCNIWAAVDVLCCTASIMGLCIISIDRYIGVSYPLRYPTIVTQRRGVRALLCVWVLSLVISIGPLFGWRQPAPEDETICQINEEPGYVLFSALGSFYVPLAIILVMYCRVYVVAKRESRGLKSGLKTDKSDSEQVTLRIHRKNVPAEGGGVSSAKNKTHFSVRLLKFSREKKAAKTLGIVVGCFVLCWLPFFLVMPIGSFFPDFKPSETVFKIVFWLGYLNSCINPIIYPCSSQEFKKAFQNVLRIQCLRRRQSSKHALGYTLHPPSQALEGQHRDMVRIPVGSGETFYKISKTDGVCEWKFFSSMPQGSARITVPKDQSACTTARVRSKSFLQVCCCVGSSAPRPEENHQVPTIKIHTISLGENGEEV", "test": "Alpha adrenergic receptor activity in rat aorta", "format": "tissue-based", "outline": "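Rat aortic strips held at 2 g resting tension, stabilized about 1 h. Propranolol 10^-6 M for 30 min to block β-receptors. Isometric contraction recorded. Tissues primed with an agonist level giving 70-80% of maximal response, then washed every 15 min for 60 min. Two cumulative norepinephrine curves (10^-10–10^-7 M), with ascorbic acid 1.13 × 10^-5 M present, run before and after 30 min antagonist preincubation. One antagonist concentration per preparation. Reported as pA2.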", "values": [
      {"molecule": "COc1ccc(CCN(C)CC(=O)NC(c2ccccc2)C2CCCCC2)cc1OC.O=C(O)C(=O)O", "note": "(stereo not drawn)", "pA2": 6.5},
      {"molecule": "CN(CC(=O)NC(c1ccccc1)C1CCCCC1)CC1COc2ccccc2O1.O=C(O)C(=O)O", "note": "(stereo not drawn)", "pA2": 6.15},
      {"molecule": "O=C(NCc1ncc[nH]1)C(c1ccccc1)C1CCCCC1.O=C(O)C(=O)O", "note": "(stereo not drawn)", "pA2": 5.2},
      {"molecule": "O=C(CCc1ncc[nH]1)NC(c1ccccc1)C1CCCCC1.O=C(O)C(=O)O", "note": "(stereo not drawn)", "pA2": 4.2},
      {"molecule": "O=C(CC1=NCCN1)NC(c1ccccc1)C1CCCCC1.O=C(O)C(=O)O", "note": "(stereo not drawn)", "pA2": 5.8},
      {"molecule": "O=C(NCCC1=NCCN1)C(c1ccccc1)C1CCCCC1.O=C(O)C(=O)O", "note": "(stereo not drawn)", "pA2": 5.7},
      {"molecule": "O=C(NCCN1CCOCC1)C(c1ccccc1)C1CCCCC1.O=C(O)C(=O)O", "note": "(stereo not drawn)", "pA2": 4.5},
      {"molecule": "O=C(Cc1ncc[nH]1)NC(c1ccccc1)C1CCCCC1.O=C(O)C(=O)O", "note": "(stereo not drawn)", "pA2": 5.9},
      {"molecule": "O=C(NCCN1CCCCC1)C(c1ccccc1)C1CCCCC1.O=C(O)C(=O)O", "note": "(stereo not drawn)", "pA2": 6},
      {"molecule": "O=C(NCCc1ncc[nH]1)C(c1ccccc1)C1CCCCC1.O=C(O)C(=O)O", "note": "(stereo not drawn)", "pA2": 5.4},
      {"molecule": "O=C(CCC1=NCCN1)NC(c1ccccc1)C1CCCCC1.O=C(O)C(=O)O", "note": "(stereo not drawn)", "pA2": 5.4},
      {"molecule": "Cl.O=C(NC1CCCCN1)C(c1ccccc1)C1CCCCC1", "note": "(stereo not drawn)", "pA2": 5.5},
      {"molecule": "CCN(CC)CCNC(=O)C(c1ccccc1)C1CCCCC1.Cl", "note": "(stereo not drawn)", "pA2": 5.4},
      {"molecule": "Cl.O=C(NCC1=NCCN1)C(c1ccccc1)C1CCCCC1", "note": "(stereo not drawn)", "pA2": 6.1},
      {"molecule": "NCC(=O)NC(c1ccccc1)C1CCCCC1.O=C(O)/C=C\\C(=O)O", "note": "(stereo not drawn)", "pA2": 4.5},
      {"molecule": "O=C(NCc1c[nH]cn1)C(c1ccccc1)C1CCCCC1.O=C(O)/C=C\\C(=O)O", "note": "(stereo not drawn)", "pA2": 4.1},
      {"molecule": "CN(CC(=O)NC(c1ccccc1)C1CCCCC1)C1CCCCC1.O=C(O)/C=C\\C(=O)O", "note": "(stereo not drawn)", "pA2": 6.7},
      {"molecule": "CN(C(=O)CNC1CCCCC1)C(c1ccccc1)C1CCCCC1.O=C(O)/C=C\\C(=O)O", "note": "(stereo not drawn)", "pA2": 5.3},
      {"molecule": "O=C(CNCC1COc2ccccc2O1)NC(c1ccccc1)C1CCCCC1.O=C(O)/C=C\\C(=O)O", "note": "(stereo not drawn)", "pA2": 6},
      {"molecule": "O=C(Cc1c[nH]cn1)NC(c1ccccc1)C1CCCCC1.O=C(O)/C=C\\C(=O)O", "note": "(stereo not drawn)", "pA2": 5.3},
      {"molecule": "COc1ccccc1N1CCN(CCC(=O)NC(c2ccccc2)C2CCCCC2)CC1.O=C(O)/C=C\\C(=O)O", "note": "(stereo not drawn)", "pA2": 6},
      {"molecule": "CN(CC(=O)N(C)C(c1ccccc1)C1CCCCC1)C1CCCCC1.O=C(O)/C=C\\C(=O)O", "note": "(stereo not drawn)", "pA2": 4.5},
      {"molecule": "O=C(NCCNC1CCCCC1)C(c1ccccc1)C1CCCCC1", "note": "(stereo not drawn)", "pA2": 6.6},
      {"molecule": "O=C(CNC1CCCCC1)NC(c1ccccc1)C1CCCCC1", "note": "(stereo not drawn)", "pA2": 6.5},
      {"molecule": "CCN(CC)CC(=O)NC(c1ccccc1)C1CCCCC1", "note": "(stereo not drawn)", "pA2": 6},
      {"molecule": "O=C(CCCNC1CCCCC1)NC(c1ccccc1)C1CCCCC1", "note": "(stereo not drawn)", "pA2": 5.8},
      {"molecule": "O=C(CCNC1CCCCC1)NC(c1ccccc1)C1CCCCC1", "note": "(stereo not drawn)", "pA2": 6.1},
      {"molecule": "C1CCC(C(CC2CCCCN2)C2CCCCC2)CC1", "note": "(stereo not drawn) [PERHEXILINE]", "pA2": 6.7}
    ]}
  ]
}
